This excerpt belongs to a sample that is enriched for hits.
CDK5 inh = inhibitors of human CDK5/p35 kinase. AID 488839. Recombinant CDK5/p35, ADP-Glo luminescence, 60 min. Q00535+Q15078. inhibition, % at 10 µM. 330,000 compounds, 0.01% hits;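 active means highest replicate inhibition of at least 50% and at least 75% of replicates reaching 50%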;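 further: plate controls were DMSO neutral control for no effect and GW8510 at 10 µM for full effect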
DYRK1A inh = inhibitors of rat Dyrk1A kinase | Q63470 | ADP-Glo luminescence, NFATc1 peptide | inhibition, % at 12.5 µM | 310,000 compounds, 0.43% hits | AID 504441; in the data active means inhibition above about 50%;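 further: plate controls were vehicle with enzyme for no effect and no enzyme for full effect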
GSK3B inh = blocks human GSK3beta kinase activity; AID 2097; P49841; GST-GSK3beta kinase, ADP-Glo luminescence, 60 min; stronger effect = lower value; activity score (negative = inhibition), % at 10 µM; 300,000 compounds, 0.038% hits;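 active means more than half of replicate wells score below -50%, meaning over 50% inhibition versus plate controls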;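 further: 0% = median DMSO wells and -100% = median GW8510 positive control wells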
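Test system: GST-tagged human GSK3beta kinase, cell-free; evaluation: activity score scaled between in-plate DMSO and GW8510 controls; measured by: ADP-Glo luminescence; incubation: 60 min reaction, RT; benchmarks: DMSO and 20 µM GW8510; reagent: peptide substrate plus 25 µM ATP (final); medium: Tris/MgCl2 kinase buffer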
GSK3 alpha inh = blocks human GSK-3 alpha kinase | P49840 | ADP-Glo luminescence, 60 min | inhibition, % at 10 µM | 320,000 compounds, 0.1% hits | AID 2650;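 active means more than half of replicates show inhibition above 20%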;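 further: GST-tagged GSK-3 alpha with peptide substrate and 25 µM ATP; 0% = DMSO neutral wells and 100% = GW8510 positive control wells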
STK33 inh = inhibitors of human STK33 kinase; Q9BYT3; purified STK33, MBP phosphorylation, ADP-Glo luminescence; inhibition, % at 10 µM; 320,000 compounds, 0.073% hits; AID 2661;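 active means inhibition at or above 25%, using the most active replicate where run in duplicate; inactive means inhibition below 25%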
Target sequence (Q9BYT3 whole entry, looked up): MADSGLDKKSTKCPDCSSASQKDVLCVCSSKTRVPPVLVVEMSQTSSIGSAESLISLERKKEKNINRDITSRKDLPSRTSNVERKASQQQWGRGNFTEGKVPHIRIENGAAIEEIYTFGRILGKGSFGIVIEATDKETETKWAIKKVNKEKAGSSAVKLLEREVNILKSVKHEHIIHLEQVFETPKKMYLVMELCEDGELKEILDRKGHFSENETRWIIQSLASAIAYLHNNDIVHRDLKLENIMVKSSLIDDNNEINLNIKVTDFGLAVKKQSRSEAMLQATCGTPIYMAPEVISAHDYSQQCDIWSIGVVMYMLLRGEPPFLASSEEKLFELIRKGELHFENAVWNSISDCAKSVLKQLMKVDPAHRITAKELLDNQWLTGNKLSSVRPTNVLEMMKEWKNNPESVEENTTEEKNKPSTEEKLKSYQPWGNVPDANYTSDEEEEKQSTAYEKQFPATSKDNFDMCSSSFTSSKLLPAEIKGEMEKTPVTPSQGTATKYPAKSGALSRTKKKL
ADP-Glo artifact = counter-screen for Dyrk1A inhibitors: ADP-Glo luciferase artifacts. shares compounds with DYRK1A inh. 1,300 tested, under 10 active. AC50, µM (series often up to 12 µM), inactives show at the highest dose activity change, negative = inhibition. ADP-Glo luciferase artifact assay, no Dyrk1A, luminescence. AID 588348;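 active means fitted half-maximal dose AC50 no more than ten times the top valid tested dose, with luminescence dropping as dose rises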
Numbers without * were called inactive; / = no result given.

SMILES	CDK5 inh	DYRK1A inh	GSK3B inh	GSK3 alpha inh	STK33 inh	ADP-Glo artifact
COc1ccc2c3c(ccc2c1)C(=O)/C(=C/O)CC3	5	63*	/	/	/	9%
N#C/C(=N\Nc1cccc([N+](=O)[O-])c1)C(=O)c1ccc(Br)cc1	1	78*	2	8	0	7%
O=C(O)COc1ccc2occ(C(=O)c3ccccc3)c2c1	0	66*	2	83*	1	8%
COc1ccc2[nH]c3c(C)c4ccncc4c(C)c3c2c1	-1	56*	3	-1	6	10%
CC(=O)NC12CC3CC(C1)CC(C(=O)Nc1nc4ccc(F)cc4s1)(C3)C2	-2	79*	1	-2	2	7%
Cc1ccc(-n2c3c(cc(C(=O)NCCCN4CCOCC4)c2=O)C(=O)CC(C)(C)C3)cc1	-1	-4	-2	-1	-1	/
CSc1nc(O)c(/C=C2\C=Nc3ccccc32)[nH]1	2	57*	-21	39	9	8%
CCCCC(=O)N/N=C(/C)C1=C(C)C(C)(C)OC1=O	-1	3	1	1	-1	/
S=c1[nH]cc(-c2ccc(Cl)cc2)n1Cc1ccccc1	1	55*	1	0	-1	9%
C=C1C(C(=O)Nc2ccccc2)C1C(=O)Nc1ccccc1 (centres undefined)	0	-3	-7	-2	-1	/
COc1ccc2c(c1)CCc1sc(NC(=O)c3ccco3)nc1-2	2	68*	-7	-1	2	7%
c1ccc2c3c([nH]c2c1)-c1[nH]ncc1CC3	8	56*	0	36	32*	10%
Oc1ccccc1/C=N/n1c(-c2ccccc2)n[nH]c1=S	13	36	-1	10	9	/
CCC(=O)c1ccc(OCC(=O)OCC(=O)N2CCCc3ccccc32)cc1	0	-2	3	0	-2	/
Cc1cccc(NC(=O)NC2CCCCCCC2)c1C	2	-8	0	/	0	/
Cc1ccc2[nH]cc(CCNC(=O)c3cccs3)c2c1	0	-1	0	2	0	/
Cn1cnc2c(=O)sc3ccccc3c21	2	70*	-7	5	2	11%
CCOC(=O)C1CCCN(c2c(N3CCC(N4CCCCC4)CC3)c(=O)c2=O)C1 (centres undefined)	-1	-2	11	-1	1	/
O=c1c(OC2OC(CO)C(O)C(O)C2OC2OC(CO)C(O)C(O)C2OC2OC(CO)C(O)C(O)C2O)c(-c2ccc(O)c(O)c2)oc2cc(O)cc(O)c12 (centres undefined)	-1	26	/	1	0	/
O=C(Nc1nc2c(Cl)ccc(Cl)c2s1)C1CC1	1	9	5	1	0	/
O=C1CCCc2c1cc(C(=O)NCCCN1CCOCC1)c(=O)n2-c1ccc(Cl)cc1	-2	58*	-3	1	1	12%
Cc1nc(N)sc1-c1csc(Nc2cccc(C(=O)O)c2)n1	-6	25	-2	12	4	/
COc1ccc2cc(C(=O)N/N=C/c3cc(OC)c(OC)c(OC)c3)[nH]c2c1	1	54*	-1	3	0	9%
Cc1ccccc1NC(=O)C1CCCN1S(=O)(=O)c1ccc2c(c1)n(C)c(=O)c(=O)n2C (centres undefined)	0	58*	3	1	-3	6%
COc1ccc2c(c1)c(=O)oc1c(C)c(OCc3cc(C(=O)O)oc3C)ccc12	4	51*	-4	16	3	8%
SMILES	CDK5 inh	DYRK1A inh	GSK3B inh	GSK3 alpha inh	STK33 inh	ADP-Glo artifact
O=[N+]([O-])c1cc(/C=N/O)ccc1Oc1ccccc1Cl	13	61*	-52*	65*	4	9%
N#C/C(=C\c1cccs1)c1nc2ccccc2[nH]1	1	2	-4	-1	-1	/
O=c1cc(-c2ccc(O)cc2)oc2c(O)c(O)c(O)c(O)c12	3	54*	/	10	16	10%
Cc1cc2nncn2c2ccccc12	1	57*	1	-4	1	9%
CC(/C=C/c1ccc(O)cc1)=N/O	14	89*	-5	14	9	9%
Cc1nc(NC(=O)c2c(-c3ccccc3Cl)noc2C)sc1C	0	-7	-1	-2	-1	/
O=C1CCN(CCCc2ccccc2)CCN1[C@H](CO)c1ccccc1	0	51*	1	-2	0	9%
O=C(c1ccc(Cl)cc1)N1CCN(c2ccnc3cc(Cl)ccc23)CC1	1	8	0	/	/	/
FC(F)(F)c1cccc(Cc2noc(CN3CCC(c4ccncc4)CC3)n2)c1	0	-1	3	0	-1	/
O=C(NN1C(=O)NC2(CCCCC2)C1=O)c1ccc(-c2ccc([N+](=O)[O-])cc2)o1	0	5	-1	0	0	/
N=C1/C(=C\c2ccc(-c3cccc(C(=O)O)c3)o2)C(=O)N=C2SC=C(c3ccccc3)N12	0	61*	0	2	3	8%
COc1cccc(/C=N/n2c(C3CCCCC3)n[nH]c2=S)c1O	2	53*	0	24	2	11%
COc1ccc2c3c([nH]c2c1)C(C)N(CCC(=O)NN)CC3 (centres undefined)	0	74*	4	0	2	10%
O=C(O)/C=C/c1ccc(O)cc1	1	57*	3	2	0	9%
O=C1c2cc(O)cc(O)c2C(=O)c2c1cc(O)c([C@@H](CO)CCO)c2O	2	24	-6	15	12	/
COc1cccc(C(=O)c2sc(NC(C)C)nc2N)c1	55*	53*	-93*	94*	2	7%
CC(=O)Nc1ccc(Nc2cc(C)nc3c(-c4ccccc4)cnn23)cc1	0	55*	/	0	6	8%
Cc1cccc(NC(=S)NNC(=O)c2csc3c2CCC(C)C3)c1 (centres undefined)	0	62*	-1	/	/	10%
O=S(=O)(Cc1ccccc1)NCC1CCCN(Cc2ccc3nonc3c2)C1 (centres undefined)	-3	0	0	1	0	/
N#CCSc1nc(Nc2ccc3c(c2)OCO3)c2ccccc2n1	-1	60*	1	-1	0	7%
CCOc1ccc2ccccc2c1/C=N/NC(=O)CC1(C)OCCCO1	-1	-2	-3	-2	1	/
CCc1nc(Nc2cccc(O)c2)c2oc3ccccc3c2n1	-1	62*	-1	2	5	10%
COc1ccc2nc3c(cc2c1)c(NC(=O)C1CCCO1)nn3CC(C)C (centres undefined)	28	79*	-88*	99*	1	10%
Cc1cccc(NC(=O)C2C3C=CC(O3)C2C(=O)O)c1C (centres undefined)	1	2	0	-1	0	/
